# Experimental data from different studies.
# Compare with care: the assays were run in different laboratories.
# Organism: Mycobacterium tuberculosis
SMILES,test,test system,setting,measurement,value
CC[C@@H](CO)NCCN[C@@H](CC)CO,microbial growth,H37RV,,IC50,1.51 µM
CCCCCCC#Cc1cncc(-c2nnc(SCc3ccc([N+](=O)[O-])cc3)n2C)c1,microbial growth,,,IC50,1.3 µM
CCCCCCNC(=S)Nc1cccc(-c2cc(C(=O)OC)no2)c1,microbial growth,ATCC27294 H37RV,7 days,MIC,2 mg/L
CCCCCCC#Cc1cncc(-c2nnc(SCc3ccc(Cl)c(F)c3)n2C)c1,microbial growth,ERDMAN,,IC90,13 µM
CO[C@H]1/C=C/O[C@@]2(C)Oc3c(C)c(O)c4c(O)c(c(/C=N/N5CCN(C)CC5)c(O)c4c3C2=O)NC(=O)/C(C)=C\C=C\[C@H](C)[C@H](O)[C@@H](C)[C@@H](O)[C@@H](C)[C@H](OC(C)=O)[C@@H]1C,microbial growth,H37RV,12.5 µg/mL,inhibition,97%
COC(=O)c1cc(-c2cccc(NC(=O)Nc3cccc(C#N)c3)c2)on1,microbial growth,ATCC27294 H37RV,7 days,MIC,16 mg/L
CCOC(=O)c1c(NC(=O)c2c(F)c(F)c(F)c(F)c2F)sc2c1CCN(CC)C2,microbial growth,H37RV,,MIC90,0.23 µM
CCCCCCC#Cc1cncc(-c2nnc(SCc3ccc([N+](=O)[O-])o3)n2C)c1,microbial growth,ERDMAN,,IC90,0.24 µM
CNc1cc(-n2nc(C(=O)NCCN3C(C)CCCC3C)cc2Nc2cc(NC(=O)c3cncc(C(C)(C)C)c3)ccc2C)ncn1 (stereo not drawn),microbial growth,H37RV,,MIC50,0.11 µM
NNC(=O)c1ccncc1,microbial growth,ERDMAN,,IC50,0.18 µM
Cc1ccc(NC(=O)c2cccc(C(F)(F)F)c2)cc1Nc1nccn1-c1cc(NN2CCN(C)CC2)ncn1,microbial growth,H37RV,,MIC50,9.67 µM
[H]/N=C(/N)N[C@H]1[C@H](O)[C@@H](O)[C@H](O[C@@H]2O[C@@H](C)[C@](O)(C=O)[C@H]2O[C@@H]2O[C@@H](CO)[C@H](O)[C@@H](O)[C@@H]2NC)[C@@H](N/C(N)=N\[H])[C@@H]1O,microbial growth,H37RV,,IC90,0.28 µM
O=C(C[n+]1ccn(Cc2cccc(Cn3cc[n+](CC(=O)c4ccc([N+](=O)[O-])cc4)c3)n2)c1)c1ccc([N+](=O)[O-])cc1,microbial killing,H37RV,21 days,MBC,100 µM
CN(CC[C@H](N)CC(=O)N[C@H]1C=C[C@H](n2ccc(N)nc2=O)O[C@@H]1C(=O)O)C(=N)N,microbial growth,H37RA,,IC50,19 µM
COC(=O)c1cc(-c2ccc(NC(=O)Nc3ccc(Cl)c(Cl)c3)cc2)on1,microbial growth,ATCC27294 H37RV,7 days,MIC,0.5 mg/L
O=[N+]([O-])c1cn(Cc2cccc(Cn3cnc([N+](=O)[O-])c3)n2)cn1,microbial killing,H37RV,21 days,MBC,> 200 µM
CCCCCCC#Cc1cncc(-c2nnc(SCc3cc([N+](=O)[O-])cc([N+](=O)[O-])c3)n2C)c1,microbial growth,ERDMAN,,IC90,0.44 µM
COC(=O)c1cc(-c2cccc(NC(=O)Nc3cccc(Br)c3)c2)on1,microbial growth,ATCC27294 H37RV,7 days,MIC,0.5 mg/L
